Screening results (PubChem)
NadD block = blocks S. aureus nicotinate mononucleotide adenylyltransferase; purified NadD enzyme, colorimetric absorbance read-out; AID 602399; 360,000 tested, 0.78% active; inhibition, % at 20 µM; in the data active = inhibition above about 26%
Beta2AR agonist = activates human beta-2 adrenergic receptor causing internalization. P07550. Am2.2-beta2AR cells, FAP receptor internalization, flow cytometry. response, % (concentration not given with the values). 340,000 tested, 0.43% active;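 active = response above a set limit, near 3 SD of response in nonfluorescent compounds, cut at about 42% in these data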
ABHD5-PLIN5 inh = inhibitors of human ABHD5-perilipin-5 interaction; Split G. princeps luciferase complementation, luminescence, 4 h; inhibition, % at 4 µM; 360,000 tested, 0.78% active; AID 602281;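 active = inhibition above the mean inhibition across every tested compound plus 3 SD, cut at about 22% in these data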
GRK2 inh = inhibitors of human GRK2 displacing RNA aptamer. bead flow cytometry, FAM-aptamer displacement from GRK2. P25098. AID 488847. 330,000 tested, 0.59% active. inhibition of aptamer binding, % at 10 µM;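 active = inhibition of aptamer binding above 40%, roughly 3 SD of noise, on plates passing a quality check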;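 note: median bead fluorescence of bound FAM aptamer so fluorescent compounds give negative values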
Target sequence (P25098 whole entry, looked up): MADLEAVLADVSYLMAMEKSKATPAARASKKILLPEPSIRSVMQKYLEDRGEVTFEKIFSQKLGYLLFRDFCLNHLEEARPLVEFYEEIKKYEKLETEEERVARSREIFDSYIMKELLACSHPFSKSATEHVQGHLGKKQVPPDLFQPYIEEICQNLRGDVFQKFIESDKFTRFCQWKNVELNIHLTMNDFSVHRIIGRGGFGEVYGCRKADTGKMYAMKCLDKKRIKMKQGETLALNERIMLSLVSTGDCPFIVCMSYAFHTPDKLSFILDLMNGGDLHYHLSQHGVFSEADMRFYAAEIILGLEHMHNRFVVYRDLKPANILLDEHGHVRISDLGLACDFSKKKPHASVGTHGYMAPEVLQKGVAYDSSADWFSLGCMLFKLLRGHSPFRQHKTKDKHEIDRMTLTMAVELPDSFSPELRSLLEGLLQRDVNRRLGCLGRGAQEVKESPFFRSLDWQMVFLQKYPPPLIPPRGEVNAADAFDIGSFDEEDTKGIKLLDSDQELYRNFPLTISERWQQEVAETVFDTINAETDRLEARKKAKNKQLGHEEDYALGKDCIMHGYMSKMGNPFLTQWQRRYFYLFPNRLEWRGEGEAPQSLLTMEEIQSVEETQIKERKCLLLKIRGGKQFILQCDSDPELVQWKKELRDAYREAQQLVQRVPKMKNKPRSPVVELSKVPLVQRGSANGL
SENP1 FRET inh = inhibitors of human SENP1 SUMO protease catalytic domain. Q9P0U3. recombinant SENP1 catalytic domain, CyPet-SUMO1-YPet FRET cleavage. inhibition, % at 10 µM. 360,000 tested, 0.21% active;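 active = inhibition at least 30% at 10 µM, raw YFP signal under a set limit, fluorescence ratio 0.5 to 1.5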
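System: Recombinant human SENP1 catalytic domain, His6-tagged | Incubation: Enzyme reaction for 50 min at room temperature, dark | Medium: Tris pH 8 with BME, BSA, NP40 and catalase | Also added: 25 nM SUMO1 FRET substrate | Compound: 10 µM single point, 0.5% DMSO | Measured by: FRET fluorescence in CFP and YFP emission channels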
B2AR ag CP1 = human beta-2 adrenergic receptor agonism, cherry pick; shares compounds with Beta2AR agonist; Am2.2-beta2AR cells, FAP surface receptor, flow cytometry; hits give low values; percent response (surface receptor), % at 10 µM; 1,100 tested, 25% active; AID 540358;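 active = surface receptor percent response at or below 58%, roughly 3 SD from nonfluorescent compounds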
B2AR FAP counter = flagged in Am2.2 fluorescence counterscreen for beta-2AR agonists; shares compounds with Beta2AR agonist; Am2.2 cells, FAP fluorogen flow cytometry; hits give low values; calls only at 10 µM; 1,100 tested, under 10 active; AID 588765;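 active = percent response below a set limit in fluorescence channel 1 and below 50% in channel 8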
Hits are given with their value; n = inactive; x = no result given; + = active, no number. Shown are actives, neighbours in structure and some others; about 2.5% of the full set was active somewhere.

SMILES	NadD block	Beta2AR agonist	ABHD5-PLIN5 inh	GRK2 inh	SENP1 FRET inh	B2AR ag CP1	B2AR FAP counter
Cc1ccc(NC(=O)CNC(=O)CC23CC4CC(CC(C4)C2)C3)c(O)c1	n	n	n	n	n	x	x
OCC1OC(c2ccc(OCc3ccccc3)cc2OCc2ccccc2)C(O)C1O (centres undefined)	n	x	n	x	n	x	x
CCC(NC(C)C)C(O)c1ccc(O)c(O)c1 (centres undefined)	n	n	n	n	n	42.3	n
CC[n+]1c(C)sc2c(C)cc(C)cc21	n	n	n	n	n	x	x
Cc1ccc(Cn2c(=N)n(CC(=O)c3ccc([N+](=O)[O-])cc3)c3ccccc32)cc1	n	100	n	n	n	23	+
CC(C)(C)c1ccc(OCC(=O)Nc2ccc(-c3nc4cccnc4o3)cc2)cc1	n	110	n	n	n	40	n
CCC1Sc2ccccc2N(CC(=O)NCc2ccccc2OC)C1=O (centres undefined)	n	n	n	n	n	x	x
Cc1cnn(-c2nc(-c3ccccc3)cc(-c3ccccc3)n2)c1	n	42	n	x	n	16	n
Cc1ccc(-n2nc3c(c2NC(=O)C(C)(C)C)CSC3)c(C)c1	n	n	n	n	n	x	x
CCOc1ccccc1NC(=O)COC(=O)C1COc2ccccc2O1 (centres undefined)	n	x	n	x	n	x	x
CCN(CC)CCNC(=O)c1cc(-c2cccnc2)nc2ccc(S(=O)(=O)N3CCC(C)CC3)cc12	n	n	n	n	n	n	n
Cc1ccc(C(=O)N2CCN(C)CC2)cc1S(=O)(=O)N1CCCCCC1	n	n	n	n	n	x	x
CCc1ccc(OCCOCC(O)CNC(C)CC)cc1 (centres undefined)	n	74	n	n	n	n	n
Cc1cccc2nc(COc3ccc4ccccc4c3Br)cn12	n	98	n	n	n	26	n
CCOc1ccc(NC(=O)CNC(=O)c2nn(-c3ccc(OC)c(OC)c3)c(=O)c3ccccc23)cc1	n	54	n	n	n	n	n
CCOC(=O)CSc1nc2ccc(NC(=O)CSc3nnnn3Cc3ccccc3)cc2s1	n	54	n	n	n	n	n
COc1ccc(NC(=O)Cn2nnc(-c3ccccc3NC(=O)C3CC3)n2)cc1	n	n	n	n	n	n	n
COC(C/C=C\[C@H](O)COCc1ccccc1)OC	n	n	n	x	n	x	x
CCOC(=O)COc1cccc2c(=O)n(CC(=O)NCc3ccccc3)ccc12	n	n	n	n	n	x	x
O=C(CCc1nnc2ccc(N3CCC4(CC3)OCCO4)nn12)N1CCCCC1	n	n	n	n	n	x	x
CC1CC2(C)Oc3ccccc3CC2C(C)C1CNCCCN(C)C (centres undefined)	n	42	n	n	n	n	n
O=C(COc1ccc(F)cc1)N(Cc1cccc(Br)c1)C1CCS(=O)(=O)C1 (centres undefined)	n	52.8	n	n	n	n	n
CCCC(CCC)=NNC(=O)c1ccccc1F	n	n	n	n	n	x	x
COc1ccc(C(C)=O)cc1CC(=O)N(Cc1ccccc1)c1ccccc1	n	45	n	n	n	n	n
COc1ccccc1C1c2ccc3ccccc3c2Oc2ncn(CCN(C)C)c(=N)c21 (centres undefined)	n	n	n	n	n	x	x
SMILES	NadD block	Beta2AR agonist	ABHD5-PLIN5 inh	GRK2 inh	SENP1 FRET inh	B2AR ag CP1	B2AR FAP counter
CC(C(=O)NCCCn1ccnc1)(c1ccccc1)c1ccccc1	n	n	n	n	n	x	x
O=C(COc1coc(CN2CCN(c3ccc(F)cc3)CC2)cc1=O)NCC1CCCO1 (centres undefined)	n	n	n	n	n	x	x
Cc1ccc(C(=O)Nc2ccc(C(=O)N/N=C/c3ccc(C)o3)cc2)cc1	n	n	n	n	n	x	x
COc1ccc(C)cc1N1C(=N)/C(=C2/Nc3ccccc3S2)C(c2ccccc2)C1=O (centres undefined)	n	45	n	n	n	n	n
CSc1cccc(CN2CCC(Oc3ccc(C(=O)N4CCCCC4)cc3)CC2)c1	n	n	n	n	n	x	x
CCOc1ccc2nc(N3C(=O)CNC3=S)sc2c1	n	n	n	x	n	n	n
Cc1ccc(-c2nc3ncccc3o2)cc1NC(=O)c1sc2ccccc2c1Cl	n	45	n	n	n	n	n
Cc1ccc(-c2nc3ncccc3o2)cc1NC(=O)c1cccs1	n	n	n	n	n	x	x
Cc1cccc(C)c1NC(=O)CN1CCN(CCCC(c2ccc(F)cc2)c2ccc(F)cc2)CC1	n	n	n	n	n	n	n
O=C(Cn1nnc(-c2ccccc2)n1)Nc1ccccc1N1CCOCC1	n	n	n	n	n	43.3	n
O=C(c1ccc(OC2CCN(Cc3cccc(OCCO)c3)CC2)cc1)N1CCCC1	n	n	n	n	n	n	n
Cc1cc(Br)c2c(c1)/C(=C/C(=O)c1cccs1)C(=O)N2	n	n	n	n	n	x	x
O=c1[nH]c(-c2ccccc2)nc(-c2ccccc2)c1Cl	n	n	n	n	n	x	x
CCC(=O)N1C(Cc2ccccc2)COC1(C)C (centres undefined)	n	n	n	n	n	n	n
C=C[C@](C)(CC[C@@]1(C)C(C)CC(OC2OC(C)C(OC3OC(COC(C)=O)C(O)C(O)C3O)C(O)C2O)[C@@]2(C)C(C)=CCCC12)OC1OC(C)C(O[C@@H]2O[C@@H](C)C(O)C(O)[C@H]2O)C(O)C1O (some centres undefined)	n	n	n	n	n	x	x
COc1ccc(-c2nc3c4ccccc4ccn3c2CN2CCOCC2)cc1OC	n	53.2	n	n	n	41.2	n
N#CC(=C=[N-])C1=C(C#N)C(c2ccccc2F)C([n+]2ccccc2)C(O)(C2CC2)N1 (centres undefined)	n	n	n	n	n	x	x
CCOC(=O)N1CCN(c2ncnc3c2[nH]c2ccc(OC)cc23)CC1	n	90	n	n	n	n	n
CCN(CC)c1ccc(C(=O)NNC(=O)CCNC(=O)c2ccccc2)cc1	n	n	n	n	n	x	x
COc1ccc(S(=O)(=O)NCc2csc(C)n2)cc1OC	n	n	n	n	n	x	x
O=C(NCC(c1ccco1)N1CCOCC1)c1ccc(F)c(F)c1 (centres undefined)	n	n	n	n	n	x	x
CCc1ccc(CNC(=O)c2ccc(NC(=O)C3=CSCCO3)cc2)cc1	n	102	n	n	n	27	n
CNCC(O)c1ccc(OC(=O)C(C)(C)C)c(OC(=O)C(C)(C)C)c1 (centres undefined)	n	n	n	n	n	46	n
COc1ccc(/C=N/n2c(C)nc3c([nH]c4ccccc43)c2=O)cc1CN1CCCC(C)(C)C1	n	n	n	n	n	x	x
CCNc1ccc2noc3c2c1C(=O)c1ccccc1-3	n	n	n	n	n	x	x
